“And” between values parts separate entries of the source, which are not always exact repeats. Equal values may be shown once.
Tested on: U2OS
Assay: Multiplex assay against U2OS
Assay type: toxicity, cell-based
Settings: human, number of replicates 2
Summary of the method: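 Cells stained live at seeding with Hoechst33342, BioTracker Green Microtubule Cytoskeleton Dye, MitoTracker Red and Annexin V Alexa Fluor 680 were imaged on a CQ1 microscope at 37°C and 5% CO2 after compound addition. Their classification by CellPathfinder machine-learning gating ran from Hoechst high-intensity objects versus normal cells, to healthy, pyknosed or fragmented nuclei among normal cells, to mitotic or apoptotic among pyknosed cells. Tubulin, mitochondrial-mass and membrane-permeability phenotypes are per cents of healthy-nucleus cells.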

[1] = 12 h, 1 µM, compound concentration 1 uM
[2] = 12 h, 10 µM, compound concentration 10 uM
[3] = 24 h, 1 µM, compound concentration 1 uM
[4] = 24 h, 10 µM, compound concentration 10 uM
[5] = 48 h, 1 µM, compound concentration 1 uM
[6] = 48 h, 10 µM, compound concentration 10 uM

Cn1cc(-c2ccc(-c3cncc(Cl)c3N3CCC4(CCNC4=O)CC3)cc2)cn1
Population Apoptotic (%) [1]: 56% and 66% | Population Healthy Nuclei (%) [1]: 86% and 64% | Population Hoechst High Intensity Objects (%) [1]: 0% | Population Membrane Permeable-Phenotype (%) [1]: 3% and 7% | Population Mitochondria Different-Phenotype (%) [1]: 1% and 0% | Population Mitotic Cells (%) [1]: 43% and 33% | Population Normal (%) [1]: 99% and 100% | Population Pyknosed Nuclei (%) [1]: 8% and 7% | Population Tubulin-Different-Phenotype (%) [1]: 64% and 40% | Population Apoptotic (%) [2]: 100% and 50% | Population Healthy Nuclei (%) [2]: 61% and 79% | Population Hoechst High Intensity Objects (%) [2]: 0% | Population Membrane Permeable-Phenotype (%) [2]: 19% and 10% | Population Mitochondria Different-Phenotype (%) [2]: 0% and 6% | Population Normal (%) [2]: 100% | Population Pyknosed Nuclei (%) [2]: 9% and 14% | Population Tubulin-Different-Phenotype (%) [2]: 23% and 36% | Population Apoptotic (%) [3]: 72% and 66% | Population Healthy Nuclei (%) [3]: 88% and 65% | Population Hoechst High Intensity Objects (%) [3]: 0% | Population Membrane Permeable-Phenotype (%) [3]: 2% and 7% | Population Mitochondria Different-Phenotype (%) [3]: 2% and 0% | Population Mitotic Cells (%) [3]: 27% and 33% | Population Normal (%) [3]: 100% | Population Pyknosed Nuclei (%) [3]: 8% and 6% | Population Tubulin-Different-Phenotype (%) [3]: 65% and 39% | Population Apoptotic (%) [4]: 88% and 60% | Population Healthy Nuclei (%) [4]: 59% and 80% | Population Hoechst High Intensity Objects (%) [4]: 0% | Population Membrane Permeable-Phenotype (%) [4]: 20% and 14% | Population Mitochondria Different-Phenotype (%) [4]: 0% and 17% | Population Normal (%) [4]: 100% and 99% | Population Pyknosed Nuclei (%) [4]: 21% and 13% | Population Tubulin-Different-Phenotype (%) [4]: 32% and 46% | Population Apoptotic (%) [5]: 70% and 100% | Population Healthy Nuclei (%) [5]: 88% and 65% | Population Hoechst High Intensity Objects (%) [5]: 0% | Population Membrane Permeable-Phenotype (%) [5]: 2% and 5% | Population Mitochondria Different-Phenotype (%) [5]: 3% and 0% | Population Normal (%) [5]: 99% and 100% | Population Pyknosed Nuclei (%) [5]: 7% and 6% | Population Tubulin-Different-Phenotype (%) [5]: 65% and 47% | Population Apoptotic (%) [6]: 78% and 92% | Population Fragmented Nuclei (%) [6]: 7% and 17% | Population Healthy Nuclei (%) [6]: 74% and 53% | Population Hoechst High Intensity Objects (%) [6]: 0% | Population Membrane Permeable-Phenotype (%) [6]: 25% and 33% | Population Mitotic Cells (%) [6]: 21% and 7% | Population Normal (%) [6]: 100% | Population Pyknosed Nuclei (%) [6]: 17% and 28% | Population Tubulin-Different-Phenotype (%) [6]: 50% and 45%

NC(=O)c1ccc(-c2nc(-c3ccc4c(c3)OCCO4)c(-c3ccccn3)[nH]2)cc1
Population Apoptotic (%) [1]: 40% and 85% | Population Fragmented Nuclei (%) [1]: 1% and 4% | Population Healthy Nuclei (%) [1]: 88% and 86% | Population Hoechst High Intensity Objects (%) [1]: 1% and 0% | Population Membrane Permeable-Phenotype (%) [1]: 4% and 1% | Population Mitochondria Different-Phenotype (%) [1]: 0% and 1% | Population Normal (%) [1]: 98% and 100% | Population Pyknosed Nuclei (%) [1]: 9% | Population Tubulin-Different-Phenotype (%) [1]: 53% and 86% | Total Cell Count [1]: 54 and 150 | Population Apoptotic (%) [2]: 46% and 33% | Population Healthy Nuclei (%) [2]: 78% and 63% | Population Hoechst High Intensity Objects (%) [2]: 0% | Population Membrane Permeable-Phenotype (%) [2]: 4% and 0% | Population Mitochondria Different-Phenotype (%) [2]: 3% and 0% | Population Mitotic Cells (%) [2]: 53% and 66% | Population Normal (%) [2]: 100% | Population Pyknosed Nuclei (%) [2]: 14% and 8% | Population Tubulin-Different-Phenotype (%) [2]: 62% and 39% | Population Apoptotic (%) [3]: 54% and 64% | Population Fragmented Nuclei (%) [3]: 2% and 1% | Population Healthy Nuclei (%) [3]: 84% and 92% | Population Hoechst High Intensity Objects (%) [3]: 0% | Population Membrane Permeable-Phenotype (%) [3]: 1% | Population Mitochondria Different-Phenotype (%) [3]: 0% | Population Mitotic Cells (%) [3]: 45% and 35% | Population Normal (%) [3]: 100% | Population Pyknosed Nuclei (%) [3]: 13% and 6% | Population Tubulin-Different-Phenotype (%) [3]: 56% and 92% | Total Cell Count [3]: 84 and 214 | Population Healthy Nuclei (%) [4]: 86% and 65% | Population Hoechst High Intensity Objects (%) [4]: 0% | Population Membrane Permeable-Phenotype (%) [4]: 3% and 0% | Population Mitochondria Different-Phenotype (%) [4]: 4% and 3% | Population Normal (%) [4]: 99% and 100% | Population Pyknosed Nuclei (%) [4]: 9% and 2% | Population Tubulin-Different-Phenotype (%) [4]: 59% and 48% | Population Apoptotic (%) [5]: 52% and 74% | Population Fragmented Nuclei (%) [5]: 6% and 3% | Population Healthy Nuclei (%) [5]: 82% and 90% | Population Hoechst High Intensity Objects (%) [5]: 0% | Population Membrane Permeable-Phenotype (%) [5]: 0% and 1% | Population Mitochondria Different-Phenotype (%) [5]: 0% | Population Mitotic Cells (%) [5]: 47% and 25% | Population Normal (%) [5]: 100% | Population Pyknosed Nuclei (%) [5]: 10% and 6% | Population Tubulin-Different-Phenotype (%) [5]: 62% and 95% | Population Apoptotic (%) [6]: 77% and 78% | Population Fragmented Nuclei (%) [6]: 21% and 7% | Population Healthy Nuclei (%) [6]: 66% and 78% | Population Hoechst High Intensity Objects (%) [6]: 0% | Population Membrane Permeable-Phenotype (%) [6]: 8% and 3% | Population Mitochondria Different-Phenotype (%) [6]: 4% and 2% | Population Mitotic Cells (%) [6]: 22% and 21% | Population Normal (%) [6]: 100% | Population Pyknosed Nuclei (%) [6]: 12% and 14% | Population Tubulin-Different-Phenotype (%) [6]: 61% and 67%

CC(C)S(=O)(=O)c1ccccc1Nc1nc(N[C@@H]2CCCN(CCCCCCCNC(=O)COc3cccc4c3C(=O)N(C3CCC(=O)NC3=O)C4=O)C2)ncc1Cl (stereo not given in full)
Population Apoptotic (%) [1]: 82% and 80% | Population Fragmented Nuclei (%) [1]: 14% and 8% | Population Healthy Nuclei (%) [1]: 43% and 61% | Population Hoechst High Intensity Objects (%) [1]: 0% and 1% | Population Membrane Permeable-Phenotype (%) [1]: 5% | Population Mitochondria Different-Phenotype (%) [1]: 5% and 6% | Population Mitotic Cells (%) [1]: 17% and 19% | Population Normal (%) [1]: 100% and 98% | Population Pyknosed Nuclei (%) [1]: 41% and 30% | Population Tubulin-Different-Phenotype (%) [1]: 66% and 62% | Population Apoptotic (%) [2]: 85% and 81% | Population Fragmented Nuclei (%) [2]: 11% and 7% | Population Healthy Nuclei (%) [2]: 38% and 61% | Population Hoechst High Intensity Objects (%) [2]: 0% and 5% | Population Membrane Permeable-Phenotype (%) [2]: 81% and 57% | Population Mitochondria Different-Phenotype (%) [2]: 62% and 55% | Population Mitotic Cells (%) [2]: 14% and 18% | Population Normal (%) [2]: 100% and 94% | Population Pyknosed Nuclei (%) [2]: 50% and 31% | Population Tubulin-Different-Phenotype (%) [2]: 100% and 96% | Population Apoptotic (%) [3]: 83% and 87% | Population Fragmented Nuclei (%) [3]: 24% and 14% | Population Healthy Nuclei (%) [3]: 22% and 41% | Population Hoechst High Intensity Objects (%) [3]: 0% and 2% | Population Membrane Permeable-Phenotype (%) [3]: 0% and 5% | Population Mitochondria Different-Phenotype (%) [3]: 0% and 6% | Population Mitotic Cells (%) [3]: 16% and 12% | Population Normal (%) [3]: 100% and 97% | Population Pyknosed Nuclei (%) [3]: 53% and 44% | Population Tubulin-Different-Phenotype (%) [3]: 70% and 87% | Population Apoptotic (%) [4]: 93% and 89% | Population Fragmented Nuclei (%) [4]: 21% and 10% | Population Healthy Nuclei (%) [4]: 19% and 31% | Population Hoechst High Intensity Objects (%) [4]: 0% and 8% | Population Membrane Permeable-Phenotype (%) [4]: 0% and 25% | Population Mitotic Cells (%) [4]: 6% and 10% | Population Normal (%) [4]: 100% and 91% | Population Pyknosed Nuclei (%) [4]: 59% and 58% | Population Tubulin-Different-Phenotype (%) [4]: 40% and 55% | Population Apoptotic (%) [5]: 96% and 95% | Population Healthy Nuclei (%) [5]: 22% and 28% | Population Hoechst High Intensity Objects (%) [5]: 2% and 3% | Population Mitotic Cells (%) [5]: 3% and 4% | Population Normal (%) [5]: 97% and 96% | Population Pyknosed Nuclei (%) [5]: 54% and 63% | Population Tubulin-Different-Phenotype (%) [5]: 90% and 85% | Population Apoptotic (%) [6]: 90% and 97% | Population Fragmented Nuclei (%) [6]: 8% and 22% | Population Healthy Nuclei (%) [6]: 12% and 0% | Population Hoechst High Intensity Objects (%) [6]: 9% and 2% | Population Mitotic Cells (%) [6]: 9% and 2% | Population Normal (%) [6]: 90% and 97% | Population Pyknosed Nuclei (%) [6]: 79% and 77%

CN(C)CCCNc1ccnc(Nc2cccc(Cl)c2)n1
Population Apoptotic (%) [1]: 60% and 50% | Population Fragmented Nuclei (%) [1]: 6% and 5% | Population Healthy Nuclei (%) [1]: 84% and 82% | Population Hoechst High Intensity Objects (%) [1]: 0% | Population Membrane Permeable-Phenotype (%) [1]: 0% | Population Mitochondria Different-Phenotype (%) [1]: 0% | Population Mitotic Cells (%) [1]: 39% and 50% | Population Normal (%) [1]: 100% | Population Pyknosed Nuclei (%) [1]: 9% and 11% | Population Tubulin-Different-Phenotype (%) [1]: 70% and 42% | Population Apoptotic (%) [2]: 50% | Population Fragmented Nuclei (%) [2]: 11% and 17% | Population Healthy Nuclei (%) [2]: 79% and 67% | Population Hoechst High Intensity Objects (%) [2]: 0% | Population Membrane Permeable-Phenotype (%) [2]: 4% and 5% | Population Mitochondria Different-Phenotype (%) [2]: 4% and 5% | Population Mitotic Cells (%) [2]: 50% | Population Normal (%) [2]: 100% | Population Pyknosed Nuclei (%) [2]: 9% and 14% | Population Tubulin-Different-Phenotype (%) [2]: 52% and 42% | Population Apoptotic (%) [3]: 66% and 82% | Population Fragmented Nuclei (%) [3]: 2% and 4% | Population Healthy Nuclei (%) [3]: 91% and 88% | Population Hoechst High Intensity Objects (%) [3]: 0% | Population Membrane Permeable-Phenotype (%) [3]: 0% and 2% | Population Mitochondria Different-Phenotype (%) [3]: 0% and 1% | Population Mitotic Cells (%) [3]: 33% and 17% | Population Normal (%) [3]: 100% | Population Pyknosed Nuclei (%) [3]: 6% and 7% | Population Tubulin-Different-Phenotype (%) [3]: 51% and 74% | Population Apoptotic (%) [4]: 38% and 33% | Population Fragmented Nuclei (%) [4]: 14% and 22% | Population Healthy Nuclei (%) [4]: 67% and 54% | Population Hoechst High Intensity Objects (%) [4]: 0% | Population Membrane Permeable-Phenotype (%) [4]: 2% and 6% | Population Mitochondria Different-Phenotype (%) [4]: 6% and 3% | Population Mitotic Cells (%) [4]: 61% and 66% | Population Normal (%) [4]: 100% | Population Pyknosed Nuclei (%) [4]: 18% and 22% | Population Tubulin-Different-Phenotype (%) [4]: 64% and 48% | Population Apoptotic (%) [5]: 70% and 78% | Population Fragmented Nuclei (%) [5]: 5% and 3% | Population Healthy Nuclei (%) [5]: 81% and 89% | Population Hoechst High Intensity Objects (%) [5]: 0% | Population Membrane Permeable-Phenotype (%) [5]: 0% and 1% | Population Mitochondria Different-Phenotype (%) [5]: 0% | Population Mitotic Cells (%) [5]: 30% and 21% | Population Normal (%) [5]: 100% and 99% | Population Pyknosed Nuclei (%) [5]: 13% and 7% | Population Tubulin-Different-Phenotype (%) [5]: 56% and 80% | Population Apoptotic (%) [6]: 94% and 73% | Population Fragmented Nuclei (%) [6]: 15% and 14% | Population Healthy Nuclei (%) [6]: 47% and 50% | Population Hoechst High Intensity Objects (%) [6]: 3% and 1% | Population Membrane Permeable-Phenotype (%) [6]: 12% and 5% | Population Mitochondria Different-Phenotype (%) [6]: 4% and 5% | Population Normal (%) [6]: 96% and 98% | Population Pyknosed Nuclei (%) [6]: 37% and 34% | Population Tubulin-Different-Phenotype (%) [6]: 62% and 67%

Reference: ChEMBL document CHEMBL5303300, “EUbOPEN Chemogenomics Library - Multiplex” (2023)
